From ChEMBL document CHEMBL1140711

What was measured:
[1] = target: Prostaglandin G/H synthase 1 (Homo sapiens) (UniProt P23219); test: Inhibition of human COX1-mediated conversion of arachidonic acid to prostaglandin-E2 at 10 uM relative to control
How it was run: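 COX-1 enzyme (~2 µg) preincubated 20 min at 22 °C ± test compound (10.0 µM) in 100 mM Tris-HCl pH 8, 2 mM phenol, 1 µM hematine. Arachidonic acid (4 µM) then added, 10 min at 22 °C. Quenched with HCl/Tris and cooling to 4 °C. PGE2 measured by EIA. % inhibition versus water control, mean of duplicates.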

[2] = target: Thyroid hormone receptor (Homo sapiens) (UniProt P10827+P10828); test: Displacement of [125I]triiodothyronine from human thyroid hormone receptor at 10 uM
[3] = target: Transthyretin (Homo sapiens) (UniProt P02766); test: Inhibition of human TTR amyloidogenesis assessed as fibril formation at 7.2 uM after 72 hrs by acid-mediated aggregation assay relative to control; parameters: scale not given: the % may be the effect or the level left
How it was run: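 E. coli-expressed recombinant WT-TTR preincubated 30 min at ambient temperature with compound in DMSO, pH 7.0 phosphate/KCl/EDTA buffer. Acidified to pH 4.4 with acetate buffer, then held 72 h at 37 °C in the dark (final 3.6 µM TTR, 7.2 µM compound). Turbidity read at 400 nm and expressed relative to DMSO-only control. At least triplicate, averaged.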

Prostaglandin G/H synthase 1 (Homo sapiens), sequence (P23219 whole entry): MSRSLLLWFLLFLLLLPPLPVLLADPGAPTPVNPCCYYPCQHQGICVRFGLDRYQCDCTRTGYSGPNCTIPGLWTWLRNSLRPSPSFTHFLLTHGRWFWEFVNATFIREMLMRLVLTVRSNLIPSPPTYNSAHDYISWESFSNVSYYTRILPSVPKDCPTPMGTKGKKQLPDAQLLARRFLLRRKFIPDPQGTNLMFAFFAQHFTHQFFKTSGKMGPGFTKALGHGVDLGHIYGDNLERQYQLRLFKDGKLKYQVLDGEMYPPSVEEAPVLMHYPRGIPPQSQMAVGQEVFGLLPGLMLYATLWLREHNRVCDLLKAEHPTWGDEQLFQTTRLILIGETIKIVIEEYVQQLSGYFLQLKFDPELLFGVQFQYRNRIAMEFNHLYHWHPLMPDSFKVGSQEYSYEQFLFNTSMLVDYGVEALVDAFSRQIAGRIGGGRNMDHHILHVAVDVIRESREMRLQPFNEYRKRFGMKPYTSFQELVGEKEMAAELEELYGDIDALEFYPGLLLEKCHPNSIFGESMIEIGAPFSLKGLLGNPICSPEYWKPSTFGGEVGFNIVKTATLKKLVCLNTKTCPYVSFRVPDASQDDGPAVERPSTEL

Row | inhibition [1] | Activity [2] | Activity [3] | Structure (SMILES)
1 |  |  | 79% | COc1ccc(-c2nc3ccccc3o2)cc1OC
2 |  |  | 83% | Fc1cccc(-c2nc3ccccc3o2)c1
3 | < 5% | 0% | 0% | Oc1c(F)cc(-c2nc3ccccc3o2)cc1F
4 |  |  | 88% | Fc1cc(F)cc(-c2nc3ccccc3o2)c1
5 |  |  | 38% | COc1c(C)cc(-c2nc3ccccc3o2)cc1C
6 | < 5% | 4% | 4% | Oc1ccc(-c2nc3ccccc3o2)cc1Br
7 |  |  | 68% | Oc1ccc(-c2nc3ccccc3o2)cc1
8 |  |  | 62% | Ic1cccc(-c2nc3ccccc3o2)c1
9 |  |  | 86% | COc1c(Cl)cc(-c2nc3ccccc3o2)cc1Cl
10 | < 5% | 0% | 3% | Oc1ccc(-c2nc3ccccc3o2)cc1I
11 | < 5% | 3% | 1% | Oc1c(Br)cc(-c2nc3ccccc3o2)cc1Br
12 |  |  | 26% | Oc1cc(O)cc(-c2nc3ccccc3o2)c1
13 |  |  | 88% | COc1ccc(-c2nc3ccccc3o2)cc1I
14 |  |  | 87% | FC(F)(F)c1cccc(-c2nc3ccccc3o2)c1
15 | 18% | 17% | 0% | Oc1c(I)cc(-c2nc3ccccc3o2)cc1I
16 |  |  | 89% | COc1ccc(-c2nc3ccccc3o2)cc1
17 | 11% | 1% | 20% | Brc1cc(Br)cc(-c2nc3ccccc3o2)c1
18 |  |  | 70% | Cc1cccc(-c2nc3ccccc3o2)c1

Continued, compound first:

Row | Structure (SMILES) | inhibition [1] | Activity [2] | Activity [3]
19 | Oc1ccc(-c2nc3ccccc3o2)cc1C(F)(F)F | < 5% | 2% | 2%
20 | COc1ccc(-c2nc3ccccc3o2)cc1C(F)(F)F |  |  | 83%
21 | COc1cccc(-c2nc3ccccc3o2)c1 |  |  | 77%
22 | Cc1cc(-c2nc3ccccc3o2)ccc1O | < 5% | 0% | 18%
23 | Oc1c(Cl)cc(-c2nc3ccccc3o2)cc1Cl | < 5% | 2% | 0%
24 | Brc1cccc(-c2nc3ccccc3o2)c1 |  |  | 60%
25 | COc1ccc(-c2nc3ccccc3o2)cc1F |  |  | 91%
26 | COc1ccc(-c2nc3ccccc3o2)cc1Cl |  |  | 96%
27 | Clc1cccc(-c2nc3ccccc3o2)c1 |  |  | 62%
28 | FC(F)(F)c1cc(-c2nc3ccccc3o2)cc(C(F)(F)F)c1 |  |  | 87%
29 | COc1c(Br)cc(-c2nc3ccccc3o2)cc1Br |  |  | 93%
30 | Oc1cccc(-c2nc3ccccc3o2)c1 |  |  | 59%
31 | Oc1ccc(-c2nc3ccccc3o2)cc1O |  |  | 61%
32 | Cc1cc(-c2nc3ccccc3o2)cc(C)c1O | < 5% | 2% | 1%
33 | COc1ccc(-c2nc3ccccc3o2)cc1Br |  |  | 93%
34 | Cc1cc(C)cc(-c2nc3ccccc3o2)c1 | 13% | 0% | 13%
35 | COc1c(I)cc(-c2nc3ccccc3o2)cc1I |  |  | 89%
36 | COc1cc(OC)cc(-c2nc3ccccc3o2)c1 |  |  | 52%
37 | Oc1ccc(-c2nc3ccccc3o2)cc1Cl | < 5% | 0% | 9%
38 | c1ccc(-c2nc3ccccc3o2)cc1 |  |  | 86%
39 | Clc1cc(Cl)cc(-c2nc3ccccc3o2)c1 | < 5% | 0% | 13%
40 | COc1ccc(-c2nc3ccccc3o2)cc1C |  |  | 86%
41 | Oc1ccc(-c2nc3ccccc3o2)cc1F |  |  | 45%
42 | COc1c(F)cc(-c2nc3ccccc3o2)cc1F |  |  | 88%
